Laboratory results: ChEMBL document CHEMBL3351454, “Design, synthesis, antimicrobial evaluation and molecular docking studies of some new thiophene, pyrazole and pyridone derivatives bearing sulfisoxazole moiety” (2014)
Converted amounts (≈) assume the structure as drawn.

Assays:
Assay type in all cases: functional
[1] = system: Staphylococcus epidermidis; experiment: Antimicrobial activity against Staphylococcus epidermidis RCMB 010024 assessed as inhibition zone at 5 mg/ml after 24 hrs; settings: RCMB 010024, 24 h, read-out: IZ
In short: (§1)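 Agar diffusion on nutrient agar seeded with 10^6 CFU/mL bacteria. Filter-paper disks were loaded with 100 µL of a 5 mg/mL compound solution in DMF, with a DMF-only control. Incubation was 37 °C for 24 h. Inhibition zone in mm (mean ± SD, triplicate plates) was measured beyond the 6 mm diameter.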

Proteus vulgaris [2] = experiment: Antimicrobial activity against Proteus vulgaris RCMB 010085 assessed as inhibition zone at 5 mg/ml after 24 hrs; settings: RCMB 010085, 24 h, read-out: IZ; in short: as §1
Klebsiella pneumoniae [3] = experiment: Antimicrobial activity against Klebsiella pneumoniae RCMB 010093 assessed as absence of turbidity after 24 hrs; settings: RCMB 010093, 24 h
In short: (§2)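 Broth microdilution in Müller–Hinton broth. DMF stocks at 1000 µg/mL were diluted in broth to give twofold serial dilutions over 500–0.007 µg/mL. Bacterial inoculum was about 10^6 CFU/mL in 96-well plates, sealed and incubated at 37 °C for 24 h in a humid chamber. MIC was taken as the lowest concentration with no visible turbidity. DMF and uninoculated-medium controls were included. Only compounds giving zones >10 mm were tested.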

Bacillus subtilis [4] = experiment: Antimicrobial activity against Bacillis subtilis RCMB 010067 assessed as inhibition zone at 5 mg/ml after 24 hrs; settings: RCMB 010067, 24 h, read-out: IZ; in short: as §1
Proteus vulgaris [5] = experiment: Antimicrobial activity against Proteus vulgaris RCMB 010085 assessed as absence of turbidity after 24 hrs; settings: RCMB 010085, 24 h; in short: as §2
[6] = system: Syncephalastrum racemosum; experiment: Antifungal activity against Syncephalastrum racemosum RCMB 05922 assessed as inhibition zone at 5 mg/ml after 48 hrs; settings: RCMB 05922, 48 h, read-out: IZ
Aspergillus fumigatus [7] = experiment: Antifungal activity against Aspergillus fumigatus RCMB 02568 assessed as inhibition zone at 5 mg/ml after 48 hrs; settings: RCMB 02568, 48 h, read-out: IZ
In short: (§3)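 Disk diffusion on nutrient agar seeded with 10^4 CFU/mL fungus. Sterile filter-paper disks carried 100 µL of a 5 mg/mL DMF solution, and DMF alone served as control. Plates were incubated at 25 °C for 48 h. Mean inhibition zone in mm ± SD was read beyond the 6 mm diameter, in triplicate.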

Aspergillus fumigatus [8] = experiment: Antifungal activity against Aspergillus fumigatus RCMB 02568 assessed as absence of turbidity after 48 hrs; settings: RCMB 02568, 48 h
In short: as §2, with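 “Sabouraud liquid medium.” for “Müller–Hinton broth.”, “Fungal” for “Bacterial”, “10^4” for “10^6”, “25” for “37”, “48” for “24”, “included.” for “included. Only compounds giving zones >10 mm were tested.”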

Geotrichum candidum [9] = experiment: Antifungal activity against Geotrichum candidum RCMB 05097 assessed as inhibition zone at 5 mg/ml after 48 hrs; settings: RCMB 05097, 48 h, read-out: IZ; in short: as §3
[10] = system: Syncephalastrum racemosum; experiment: Antifungal activity against Syncephalastrum racemosum RCMB 05922 assessed as absence of turbidity after 48 hrs; settings: RCMB 05922, 48 h
Klebsiella pneumoniae [11] = experiment: Antimicrobial activity against Klebsiella pneumoniae RCMB 010093 assessed as inhibition zone at 5 mg/ml after 24 hrs; settings: RCMB 010093, 24 h, read-out: IZ; in short: as §1
Streptococcus pneumoniae [12] = experiment: Antimicrobial activity against Streptococcus pneumoniae RCMB 010010 assessed as inhibition zone at 5 mg/ml after 24 hrs; settings: RCMB 010010, 24 h, read-out: IZ; in short: as §1
Escherichia coli [13] = experiment: Antimicrobial activity against Escherichia coli RCMB 010052 assessed as absence of turbidity after 24 hrs; settings: RCMB 010052, 24 h; in short: as §2
Streptococcus pneumoniae [14] = experiment: Antimicrobial activity against Streptococcus pneumoniae RCMB 010010 assessed as absence of turbidity after 24 hrs; settings: RCMB 010010, 24 h; in short: as §2
Geotrichum candidum [15] = experiment: Antifungal activity against Geotrichum candidum RCMB 05097 assessed as absence of turbidity after 48 hrs; settings: RCMB 05097, 48 h
In short: as §2, with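 “Sabouraud liquid medium.” for “Müller–Hinton broth.”, “Fungal” for “Bacterial”, “10^4” for “10^6”, “25” for “37”, “48” for “24”, “included.” for “included. Only compounds giving zones >10 mm were tested.”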

[16] = system: Staphylococcus epidermidis; experiment: Antimicrobial activity against Staphylococcus epidermidis RCMB 010024 assessed as absence of turbidity after 24 hrs; settings: RCMB 010024, 24 h; in short: as §2
Escherichia coli [17] = experiment: Antimicrobial activity against Escherichia coli RCMB 010052 assessed as inhibition zone at 5 mg/ml after 24 hrs; settings: RCMB 010052, 24 h, read-out: IZ; in short: as §1
Bacillus subtilis [18] = experiment: Antimicrobial activity against Bacillis subtilis RCMB 010067 assessed as absence of turbidity after 24 hrs; settings: RCMB 010067, 24 h; in short: as §2

| Compound | zone of inhibition at 5000 µg/mL [1] [mm] | zone of inhibition at 5000 µg/mL (Proteus vulgaris [2]) [mm] | MIC (Klebsiella pneumoniae [3]) [µg/mL] | zone of inhibition at 5000 µg/mL (Bacillus subtilis [4]) [mm] | MIC (Proteus vulgaris [5]) [µg/mL] | zone of inhibition at 5000 µg/mL [6] [mm] | zone of inhibition at 5000 µg/mL (Aspergillus fumigatus [7]) [mm] | MIC (Aspergillus fumigatus [8]) [µg/mL] | zone of inhibition at 5000 µg/mL (Geotrichum candidum [9]) [mm] | MIC [10] [µg/mL] | zone of inhibition at 5000 µg/mL (Klebsiella pneumoniae [11]) [mm] | zone of inhibition at 5000 µg/mL (Streptococcus pneumoniae [12]) [mm] | MIC (Escherichia coli [13]) [µg/mL] | MIC (Streptococcus pneumoniae [14]) [µg/mL] | MIC (Geotrichum candidum [15]) [µg/mL] | MIC [16] [µg/mL] | zone of inhibition at 5000 µg/mL (Escherichia coli [17]) [mm] | MIC (Bacillus subtilis [18]) [µg/mL] |
| --- | --- | --- | --- | --- | --- | --- | --- | --- | --- | --- | --- | --- | --- | --- | --- | --- | --- | --- |
| CC(=O)OC[C@H]1O[C@@H](Sc2c(C#N)c(-c3ccc(Cl)cc3)c(C#N)c(=O)n2-c2ccc(S(=O)(=O)Nc3onc(C)c3C)cc2)[C@H](OC(C)=O)[C@@H](OC(C)=O)[C@@H]1OC(C)=O | 24.2 | 21.2 | 0.03 (≈ 0.0346 µM) | 29.8 | 0.98 (≈ 1.13 µM) | 20.3 | 22.3 | 0.49 (≈ 0.564 µM) | 25.8 | 3.9 (≈ 4.49 µM) | 25.8 | 25.1 | 0.24 (≈ 0.276 µM) | 0.06 (≈ 0.0691 µM) | 0.03 (≈ 0.0346 µM) | 0.12 (≈ 0.138 µM) | 23.2 | 0.007 (≈ 0.00806 µM) |
| COc1ccc(-c2[nH]nc(N)c2C(=O)Nc2ccc(S(=O)(=O)Nc3onc(C)c3C)cc2)cc1 | 18.9 | 19.6 | 15.6 (≈ 32.4 µM) | 20.4 | 1.95 (≈ 4.04 µM) | 24.4 | 26.1 | 0.03 (≈ 0.0622 µM) | 13.6 | 0.12 (≈ 0.249 µM) | 17.1 | 22 | 7.81 (≈ 16.2 µM) | 0.49 (≈ 1.02 µM) | 125 (≈ 259 µM) | 3.9 (≈ 8.08 µM) | 17.8 | 1.95 (≈ 4.04 µM) |
| Cc1noc(NS(=O)(=O)c2ccc(NC(=O)/C(C#N)=C/c3ccccc3)cc2)c1C | 19.1 | 18 | 0.49 (≈ 1.16 µM) | 20.3 | 7.81 (≈ 18.5 µM) | 18.8 | 17.1 | 15.6 (≈ 37 µM) | 20.9 | 7.81 (≈ 18.5 µM) | 21.9 | 18.4 | 1.95 (≈ 4.62 µM) | 7.81 (≈ 18.5 µM) | 0.98 (≈ 2.32 µM) | 3.9 (≈ 9.23 µM) | 20.6 | 1.95 (≈ 4.62 µM) |
| CNc1sc(C(C)=O)c(N)c1C(=O)Nc1ccc(S(=O)(=O)Nc2onc(C)c2C)cc1 | 18.7 | 18.2 | 15.6 (≈ 33.7 µM) | 19.1 | 3.9 (≈ 8.41 µM) | 14.1 | 15.8 | 62.5 (≈ 135 µM) | 16.4 | 62.5 (≈ 135 µM) | 16.9 | 16.6 | 15.6 (≈ 33.7 µM) | 16.6 (≈ 35.9 µM) | 31.2 (≈ 67.4 µM) | 7.81 (≈ 16.8 µM) | 17.1 | 3.9 (≈ 8.41 µM) |
| COc1ccc(-c2c(C#N)c(S)n(-c3ccc(S(=O)(=O)Nc4onc(C)c4C)cc3)c(=O)c2C#N)cc1 | 19.9 | 18.6 | 0.98 (≈ 1.84 µM) | 22.4 | 3.9 (≈ 7.31 µM) | 16.3 | 20.4 | 0.98 (≈ 1.84 µM) | 22.4 | 31.2 (≈ 58.6 µM) | 21.4 | 20.6 | 0.98 (≈ 1.84 µM) | 0.98 (≈ 1.84 µM) | 0.49 (≈ 0.918 µM) | 1.95 (≈ 3.65 µM) | 20.6 | 0.98 (≈ 1.84 µM) |
| CCOc1ccc(-n2nc(C(=O)Nc3ccc(S(=O)(=O)Nc4onc(C)c4C)cc3)c(N)c2C#N)cc1 | 18.9 | 18.2 | 0.06 (≈ 0.115 µM) | 19.6 | 7.81 (≈ 15 µM) | 24.6 | 23 | 0.24 (≈ 0.46 µM) | 21.9 | 0.06 (≈ 0.115 µM) | 25.1 | 20 | 31.2 (≈ 59.9 µM) | 1.95 (≈ 3.74 µM) | 0.49 (≈ 0.939 µM) | 3.9 (≈ 7.48 µM) | 16.4 | 1.95 (≈ 3.74 µM) |
| CC(=O)c1sc(NC23CC4CC(CC(C4)C2)C3)c(C(=O)Nc2ccc(S(=O)(=O)Nc3onc(C)c3C)cc2)c1N | 20.9 | 17.4 | 0.98 (≈ 1.68 µM) | 22.9 | 15.6 (≈ 26.7 µM) | 26.9 | 25.3 | 0.06 (≈ 0.103 µM) | 24.6 | 0.007 (≈ 0.012 µM) | 20.3 | 21.6 | 0.007 (≈ 0.012 µM) | 0.98 (≈ 1.68 µM) | 0.12 (≈ 0.206 µM) | 0.98 (≈ 1.68 µM) | 29.9 | 0.24 (≈ 0.411 µM) |
| Cc1noc(NS(=O)(=O)c2ccc(-n3c(S)c(C#N)c(-c4ccc(Cl)cc4)c(C#N)c3=O)cc2)c1C | 20.2 | 19.3 | 0.24 (≈ 0.446 µM) | 24.4 | 3.9 (≈ 7.25 µM) | 20.2 | 21.6 | 0.98 (≈ 1.82 µM) | 22.8 | 1.95 (≈ 3.62 µM) | 23.2 | 22.3 | 0.98 (≈ 1.82 µM) | 0.49 (≈ 0.911 µM) | 0.24 (≈ 0.446 µM) | 0.49 (≈ 0.911 µM) | 20.6 | 0.12 (≈ 0.223 µM) |
| Cc1noc(NS(=O)(=O)c2ccc(NC(=O)/C(C#N)=C/c3cccnc3)cc2)c1C | 22.3 | 19.3 | 0.12 (≈ 0.283 µM) | 26.2 | 3.9 (≈ 9.21 µM) | 18.7 | 23.4 | 0.49 (≈ 1.16 µM) | 25.6 | 3.9 (≈ 9.21 µM) | 24.2 | 24.6 | 0.12 (≈ 0.283 µM) | 0.06 (≈ 0.142 µM) | 0.03 (≈ 0.0708 µM) | 0.49 (≈ 1.16 µM) | 23.7 | 0.03 (≈ 0.0708 µM) |
| Cc1noc(NS(=O)(=O)c2ccc(-n3c(S)c(C#N)c(-c4ccco4)c(C#N)c3=O)cc2)c1C | 21.4 | 18.3 | 0.24 (≈ 0.486 µM) | 23.6 | 7.81 (≈ 15.8 µM) | 20.6 | 22 | 0.49 (≈ 0.993 µM) | 24.3 | 0.98 (≈ 1.99 µM) | 22.6 | 22.6 | 0.98 (≈ 1.99 µM) | 0.24 (≈ 0.486 µM) | 0.12 (≈ 0.243 µM) | 0.98 (≈ 1.99 µM) | 21.6 | 0.12 (≈ 0.243 µM) |
| Cc1cc(C)n(-c2ccc(S(=O)(=O)Nc3onc(C)c3C)cc2)c(=O)c1C#N | 21.4 | 19.5 | 0.98 (≈ 2.46 µM) | 25.3 | 1.85 (≈ 4.64 µM) | 20.3 | 22.9 | 0.24 (≈ 0.602 µM) | 23.1 | 1.95 (≈ 4.89 µM) | 21.4 | 23.8 | 0.98 (≈ 2.46 µM) | 0.12 (≈ 0.301 µM) | 0.24 (≈ 0.602 µM) | 0.98 (≈ 2.46 µM) | 20.9 | 0.06 (≈ 0.151 µM) |
